Test results: PubChem BioAssay AID489031 (Sanford-Burnham Center for Chemical Genomics, 2010)
Hit rate of the full screen: of about 330,000 compounds, about 1,000 (0.3%) were called active.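 Rule for the calls: active = activity change at or below -40% at 20 µM; inactive = the rest.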 The sample as a whole holds a higher share of actives than the screen did.

What follows are compounds tested against Apoptotic protease-activating factor 1 (Homo sapiens) (UniProt O14727) (assay: enhancers of Apaf-1-driven caspase-3 activation – biochemical, DEVD-Rh110 fluorescence, uHTS, primary screen (AID 489031)). Details: Apaf-1 apoptosome caspase-3 activation, at 20 µM, hits give low values.
Apoptotic protease-activating factor 1 (Homo sapiens), sequence (O14727 whole entry, looked up): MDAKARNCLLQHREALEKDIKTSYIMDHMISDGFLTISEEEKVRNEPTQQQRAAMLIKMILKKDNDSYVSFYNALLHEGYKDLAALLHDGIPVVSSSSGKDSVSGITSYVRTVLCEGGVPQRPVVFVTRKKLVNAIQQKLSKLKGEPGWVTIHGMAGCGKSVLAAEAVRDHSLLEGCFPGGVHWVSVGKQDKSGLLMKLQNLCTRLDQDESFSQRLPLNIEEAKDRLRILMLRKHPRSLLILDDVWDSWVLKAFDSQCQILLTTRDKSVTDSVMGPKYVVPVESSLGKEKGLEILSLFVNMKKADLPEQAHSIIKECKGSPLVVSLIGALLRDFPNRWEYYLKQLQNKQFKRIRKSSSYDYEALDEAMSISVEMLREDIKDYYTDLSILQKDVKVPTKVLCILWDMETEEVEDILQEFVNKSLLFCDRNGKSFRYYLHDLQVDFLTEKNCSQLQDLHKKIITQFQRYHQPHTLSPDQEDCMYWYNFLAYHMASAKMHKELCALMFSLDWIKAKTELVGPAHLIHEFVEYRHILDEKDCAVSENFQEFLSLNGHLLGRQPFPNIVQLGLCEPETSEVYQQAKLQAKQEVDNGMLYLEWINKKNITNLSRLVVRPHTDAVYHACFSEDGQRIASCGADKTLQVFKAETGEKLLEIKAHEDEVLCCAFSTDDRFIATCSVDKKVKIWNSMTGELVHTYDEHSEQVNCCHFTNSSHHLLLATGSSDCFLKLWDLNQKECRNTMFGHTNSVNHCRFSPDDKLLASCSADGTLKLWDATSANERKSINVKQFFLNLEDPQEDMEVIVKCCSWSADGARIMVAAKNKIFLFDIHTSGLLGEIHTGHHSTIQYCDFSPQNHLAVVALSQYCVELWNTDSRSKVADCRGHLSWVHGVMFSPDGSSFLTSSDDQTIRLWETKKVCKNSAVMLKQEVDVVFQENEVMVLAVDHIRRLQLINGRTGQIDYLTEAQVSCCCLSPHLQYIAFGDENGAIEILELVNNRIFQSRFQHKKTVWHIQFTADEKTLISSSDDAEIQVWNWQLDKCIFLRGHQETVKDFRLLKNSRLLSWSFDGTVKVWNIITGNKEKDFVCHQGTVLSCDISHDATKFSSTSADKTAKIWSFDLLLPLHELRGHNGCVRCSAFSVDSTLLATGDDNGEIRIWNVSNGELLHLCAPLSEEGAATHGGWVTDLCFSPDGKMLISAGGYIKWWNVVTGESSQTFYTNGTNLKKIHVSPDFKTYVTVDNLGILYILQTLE
In short: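 Assay system – biochemical Apaf-1 apoptosome reconstitution · Medium – 20 mM HEPES buffer, pH 7.5, containing CHAPS and BSA · Incubation – 30 min preincubation, 50 min reaction, room temperature · Measured by – Caspase-3-released Rh110 fluorescence, 540 nm emission, 480 nm excitation · Read-out – Caspase-3 cleavage activity downstream of Apaf-1 activation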

Activity change, negative = activation, inactive:
CC(=O)N(C1=C(Cl)C(=O)c2ccccc2C1=O)c1ccc(C(=O)O)cc1 89%
COc1cccc(-c2sc3ccc(OC)cc3c2-c2ccc(OCCN3CCCCC3)cc2)c1 61.8%
COc1ccc(S(=O)(=O)/N=C2\C=C(NS(=O)(=O)c3ccccc3)C(=O)c3ccccc32)cc1 79.2%
O=C(CCCN1CCc2[nH]c3ccc(F)cc3c2C1)c1ccc(F)cc1 65%
Cc1ccc2nc(N3CCN(C(=O)c4ccco4)CC3)sc2c1 41.9%
COc1ccccc1C1C(C#N)=C(N)Oc2c1c(-c1ccccc1)nn2-c1ccccc1 (stereo unspecified) 42.2%
COc1ccc(-c2nc3cc(C)ccn3c2NC2CCCCC2)cc1SC1CCCCC1 48.4%
Oc1ccc(N=Cc2sc3ccccc3c2Cl)cc1 64.8%
COc1ccc2sc(-c3ccccc3OC)c(-c3ccc(OCCN4CCCC4)cc3)c2c1 73.4%
NC(N)=NCCCc1cn(CC(=O)N2CCNCC2)nn1 40.2%
Oc1ccc(N=Cc2c(O)ccc3ccccc23)cc1 87.2%
Cc1ccc(C(=O)N/N=C\c2cc(Br)c(Br)o2)cn1 75.4%
Cc1ccc(-c2ccc(/C=N/NC(=O)CN3CCOCC3)o2)cc1[N+](=O)[O-] 73.9%
O=C(Cc1cc(=O)[nH][nH]1)N/N=C/c1ccccc1[N+](=O)[O-] 40.8%
Cc1ccc(N=C2NC(=O)/C(=C/C=C/c3ccco3)S2)cc1C 61.8%
Cc1oc2c(c1C(=O)N1CCOCC1)C(=O)c1ccccc1C2=O 65.9%
N#Cc1c(N2CCCCC2)nc(N)c2c(N)nc(SCC(=O)O)cc12 96%
CCN(CC(=O)NCc1cccs1)C(=O)c1cccc(S(=O)(=O)Nc2ccccc2OC)c1 60.2%
CCC(=O)Nc1c(S(=O)(=O)c2ccccc2)c2nc3ccccc3nc2n1Cc1ccccc1 49.2%
CCCCCCc1cc2cc(-c3nnc(-c4ccccc4)o3)c(=O)oc2cc1O 67.8%
CCCCCCCCCCOC(=O)Cn1c(COc2ccc(C)cc2)[n+](C)c2ccccc21 77.7%
CC(C)n1cnc2c(NCc3ccccc3)cc(OCC3CCN(C)CC3)cc21 96.4%
Cc1cc(N2CCCC2)ccc1NC(=O)COc1ccc(Cl)cc1 62.2%
CN(C)S(=O)(=O)c1ccc2oc(SCC(=O)Nc3ccccc3F)nc2c1 61.1%
COc1ccc(/C=C2/C(=O)N(c3ccccc3)N=C2C)c(OC)c1 80.1%
O=C1Nc2ccc([N+](=O)[O-])cc2C1=Nc1cccc(CO)c1 41.2%
CCOc1c(Br)cc(/C=C2\C(=O)N(CCC#N)N=C2C)cc1OC 75.9%
c1ccc(CSc2nnc(-c3ccco3)c(-c3ccco3)n2)cc1 49.6%
NC[C@H](Cc1ccccc1)NCCc1cc(C(F)(F)F)cc(C(F)(F)F)c1 60.8%
CC(C)n1cnc2c(NCc3ccccc3)cc(N[C@@H](CO)Cc3ccccc3)cc21 94.5%
Cc1ccc(S(=O)(=O)N2CCN(C(=O)c3ccccc3-c3nc4ccccc4s3)CC2)c(C)c1 40.3%
NC(N)=N/N=C/c1ccc(OCc2ccc(Cl)cc2Cl)cc1 65.5%
OC(CNCC1CCCO1)Cn1c2ccc(Br)cc2c2cc(Br)ccc21 (stereo unspecified) 43.4%
COCCn1nnnc1C(c1cc2ccc(OC)cc2[nH]c1=O)N1CCc2ccccc2C1 (stereo unspecified) 56.8%
C#C[C@]1(O)CC[C@H]2[C@@H]3CCC4=CC(=O)CC[C@@H]4[C@H]3CC[C@@]21CC 1.24%
O=C(CCNS(=O)(=O)c1ccccc1)NCCSc1ccc(Br)cc1 58.6%
C#CCOCCOCCOCCNc1nc(N2CCN(C(=O)CCCCCCCCCCNC(=O)[C@H](CCCCN)n3cc(C)nn3)CC2)nc(N2CCN(C(=O)CCCCCCCCCCNC(=O)[C@H](CO)n3cc(CCCSC)nn3)CC2)n1 59.7%
CC1=NN(c2ccc(Cl)c(C(=O)O)c2)C(=O)/C1=C/c1ccc(-c2ccccc2[N+](=O)[O-])o1 42.9%
Cc1ccc(S(=O)(=O)C(C#N)c2nc3ccccc3nc2N2CCCC2)cc1C (stereo unspecified) 60%
CCN1C(=NCc2ccc(OC)cc2)N[C@@H](CCc2ccccc2)[C@H](C(=O)NCc2ccc(OC)cc2)[C@H]1C 40.4%
CCN(CC)CCOc1ccc2c(c1)C(=NNC(=O)c1ccccn1)c1cc(OCCN(CC)CC)ccc1-2 52.5%
O=C(N/N=C\c1cccnc1)c1cc(-c2ccccc2)nc2c(Cl)cccc12 40.1%
C=CCn1c(N)c(C(=O)OCC(C)C)c2nc3ccccc3nc21 54.1%
COc1ccc(C(CNC(=O)c2ccc(S(=O)(=O)Nc3ccccc3F)cc2)N(C)C)cc1 (stereo unspecified) 56.5%
CC(NC(=O)c1ccccc1SCC(=O)N1CCCC1)c1ccccc1 (stereo unspecified) 41.6%
CCOc1[nH]n(-c2ccc(Cl)cc2)c(=O)c1C=Nc1ccc(O)cc1 66.9%
Cc1[nH][nH]c(=O)c1C(c1ccc(-c2ccc(Cl)cc2)o1)c1c(C)[nH][nH]c1=O 85.8%
c1ccc2c(CCN3CCNC[C@H]3Cc3cccc4ccccc34)cccc2c1 67%
COC1=C(N2CCOCC2)C(=O)c2ccccc2C1=O 65.8%
C[C@@H](CN1CCC[C@H]1CN1C(N)=NC[C@@H]1Cc1ccccc1)N1C[C@@H](Cc2ccccc2)N(CCCC2CCCC2)C1=N 70.9%
CCN1C[C@@H]2[C@@H]3C(=O)N(Cc4ccccc4)C(=O)[C@@H]3[C@](Cc3ccccc3)(C(=O)OC)N2C1=NC1CCCCC1 41.2%
CCOC(=O)c1ccc(Nc2cc3ccccc3c(=O)[nH]2)cc1 92.5%
O=S(=O)(Nc1ccc(O)c2ccccc12)c1ccc(OC(F)(F)F)cc1 60.9%
CC[N+](C)(CC)CCC[n+]1c(-c2ccccc2)c2cc(N)ccc2c2ccc(N)cc21 98.2%
Oc1c(C=Nc2cccc3nsnc23)ccc2ccccc12 95.8%
CC(=O)N=c1ncn(CC(COC(C)=O)OC(C)=O)c2nc[nH]c12 (stereo unspecified) 74.2%
CC(=O)Nc1ccc(Nc2cc(C)nc(Nc3ccc(NC(C)=O)cc3)n2)cc1 46.2%
CCCC[C@@H]1CN=C(N)N1CCc1cc(C(F)(F)F)cc(C(F)(F)F)c1 52.3%
Cc1[nH]n(-c2ccccc2)c(=O)c1/C=N/NC(=O)c1ccoc1C 61.5%
CC(C)CC[n+]1ccn(C2=C([O-])c3ccccc3C(=O)/C2=N\S(=O)(=O)c2ccccc2)c1 55.3%

Activity change, negative = activation, active:
COc1ccc(S(=O)(=O)N2CCCCC2)cc1NC(=O)c1cc([N+](=O)[O-])ccc1N1CCOCC1 -42.8%
CN(C)S(=O)(=O)c1ccc(C(=O)NCCN=C2NS(=O)(=O)c3ccccc32)cc1 -486%
Cc1ccc(Nc2nc(CSc3nnc(-c4ccncc4)n3-c3ccccc3C)cs2)cc1 -54.9%
CC(C)N1CCC(NC(=O)Nc2ccccc2)CC1 -331%
O=C(CN1C(=O)C2C3C=CC(C3)C2C1=O)NCCc1ccccc1Cl (stereo unspecified) -99.8%
Cc1ccc(-c2nc(SCC(=O)Nc3ccccc3OC(F)F)c3c(C)c(C(=O)O)sc3n2)cc1 -98.5%
COc1cc(C(=O)NCc2nnc(SCC(=O)Nc3nc4ccc(C)cc4s3)o2)cc(OC)c1OC -87.4%
COc1cccc(C(=O)Nc2ccc(N3CCCC3)cc2)c1 -89.7%
Brc1ccc(/C=N/N2CCN(C3c4ccccc4-c4ccccc43)CC2)s1 -255%
CC(C)OCCCNC(=S)N1CCC(C(=O)c2ccc3c(c2)OCCO3)CC1 -164%
COC(=O)C(C)N(C#N)c1nc(C)nc(C)n1 (stereo unspecified) -363%
CC(=O)CCC(=O)c1ccc2ccccc2c1 -178%
Clc1cccc(-c2nc3nc4ccccc4nc3n2Cc2ccco2)c1 -136%
Cc1ccc(S(=O)(=O)c2c(N)n(C)c3nc4ccccc4nc23)cc1 -405%
COc1ccc(OCCCC(=O)NCCc2ccccc2)cc1 -144%
CC(=O)NC(=S)NNC(=O)c1ccc(Br)cc1 -56.7%
O=C(Nc1cccc(C(F)(F)F)c1)c1cnccn1 -50.6%
CCOCCCNC(=O)c1c[nH]c2cc(C)ccc2c1=O -152%
C=CC1=C(C(=O)O)N2C(=O)[C@@H](NC(=O)/C(=N\OCC(=O)O)c3csc(N)n3)[C@H]2SC1 -78%
COc1ccc(Cl)cc1NC(=O)CCS(=O)(=O)c1ccc(Br)cc1 -182%
C=CCNC(=O)c1ccc(C)c(Br)c1 -44.1%
O=c1[nH]cnc2c1c(-c1ccccc1)cn2-c1ccc(F)cc1 -47%
C=C(C)C(=O)Nc1cccc(C2=NOC3(C2)C[C@H](C(N)=O)N(C(=O)C(c2ccccc2)c2ccccc2)C3)c1 (stereo partly specified) -78.2%
COc1cc(C2C(C#N)=C(N)Oc3n[nH]c(-c4ccccn4)c32)cc(OC)c1OC (stereo unspecified) -84.8%
Cc1ccc(S(=O)(=O)N2CCOCC2)cc1C(=O)NC(=S)N(Cc1ccccc1)C(C)C -57.7%
COc1ccc2c(c1)CCNC2Cc1ccc(OC)c(O)c1 (stereo unspecified) -42.7%
